Reference: the M2OR odorant receptor database

Columns and labels:
Settings in all cases: stereoisomer not certain
[1] = biological target: T1, UniProt Q8VF43
T1 sequence (whole entry): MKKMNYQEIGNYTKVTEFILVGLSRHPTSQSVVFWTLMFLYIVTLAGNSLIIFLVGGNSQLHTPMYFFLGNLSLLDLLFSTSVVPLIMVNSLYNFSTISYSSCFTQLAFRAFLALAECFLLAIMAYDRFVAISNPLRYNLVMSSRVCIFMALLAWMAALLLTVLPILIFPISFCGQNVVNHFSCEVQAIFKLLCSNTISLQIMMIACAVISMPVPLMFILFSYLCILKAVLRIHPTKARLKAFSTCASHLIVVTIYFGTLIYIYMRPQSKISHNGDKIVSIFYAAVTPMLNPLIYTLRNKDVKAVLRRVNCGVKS
Method in brief: (§1)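 Assay methods differ from source to source, frequently being transient luciferase assays in mammalian cell lines. For each receptor–molecule pair, the label responsive (active) applies when the original authors judged the measured signal statistically different from baseline, and non-responsive (inactive) applies otherwise.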

[2] = biological target: T2, UniProt Q8VF52
T2 sequence (whole entry): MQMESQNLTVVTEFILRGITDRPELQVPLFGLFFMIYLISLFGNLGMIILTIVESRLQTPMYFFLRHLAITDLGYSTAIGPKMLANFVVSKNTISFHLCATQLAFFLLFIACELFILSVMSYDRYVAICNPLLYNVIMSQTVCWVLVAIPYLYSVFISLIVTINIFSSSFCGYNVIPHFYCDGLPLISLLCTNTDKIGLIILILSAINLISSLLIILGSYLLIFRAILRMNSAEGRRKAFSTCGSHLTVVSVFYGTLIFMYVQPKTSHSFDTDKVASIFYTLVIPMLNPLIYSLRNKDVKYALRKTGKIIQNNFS
Method in brief: as §1

[3] = biological target: T3, UniProt Q8VFM8
T3 sequence (whole entry): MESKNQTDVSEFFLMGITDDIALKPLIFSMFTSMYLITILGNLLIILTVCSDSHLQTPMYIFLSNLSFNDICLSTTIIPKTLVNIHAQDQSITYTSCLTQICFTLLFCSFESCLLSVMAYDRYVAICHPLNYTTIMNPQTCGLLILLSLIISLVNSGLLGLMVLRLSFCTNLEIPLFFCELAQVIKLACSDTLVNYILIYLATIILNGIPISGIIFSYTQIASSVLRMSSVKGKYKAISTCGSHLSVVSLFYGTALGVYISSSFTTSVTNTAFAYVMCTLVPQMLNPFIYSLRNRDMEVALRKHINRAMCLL
Method in brief: as §1

[4] = biological target: T4, UniProt Q8VFP5
T4 sequence (whole entry): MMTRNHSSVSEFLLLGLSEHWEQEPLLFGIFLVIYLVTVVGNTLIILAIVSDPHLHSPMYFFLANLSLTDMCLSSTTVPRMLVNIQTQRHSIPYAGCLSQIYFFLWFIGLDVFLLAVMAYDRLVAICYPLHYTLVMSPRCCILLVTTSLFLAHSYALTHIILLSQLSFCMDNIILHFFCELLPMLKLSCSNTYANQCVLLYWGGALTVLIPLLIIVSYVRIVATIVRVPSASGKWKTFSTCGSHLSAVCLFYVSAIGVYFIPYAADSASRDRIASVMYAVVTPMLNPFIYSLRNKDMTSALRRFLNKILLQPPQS
Method in brief: as §1

[5] = biological target: T5, UniProt Q8VG01
T5 sequence (whole entry): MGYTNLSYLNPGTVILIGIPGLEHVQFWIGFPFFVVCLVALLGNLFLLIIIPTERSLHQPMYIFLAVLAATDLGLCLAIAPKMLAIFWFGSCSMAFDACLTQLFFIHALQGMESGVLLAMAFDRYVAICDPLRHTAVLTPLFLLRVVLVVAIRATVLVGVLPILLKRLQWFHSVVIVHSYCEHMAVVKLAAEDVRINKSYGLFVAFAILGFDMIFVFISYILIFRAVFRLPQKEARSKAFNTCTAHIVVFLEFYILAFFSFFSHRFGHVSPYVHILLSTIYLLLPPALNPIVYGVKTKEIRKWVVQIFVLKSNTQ
Method in brief: as §1

[6] = biological target: UniProt Q8VFV2
Chain of UniProt Q8VFV2 (Q8VFV2 as listed by the source): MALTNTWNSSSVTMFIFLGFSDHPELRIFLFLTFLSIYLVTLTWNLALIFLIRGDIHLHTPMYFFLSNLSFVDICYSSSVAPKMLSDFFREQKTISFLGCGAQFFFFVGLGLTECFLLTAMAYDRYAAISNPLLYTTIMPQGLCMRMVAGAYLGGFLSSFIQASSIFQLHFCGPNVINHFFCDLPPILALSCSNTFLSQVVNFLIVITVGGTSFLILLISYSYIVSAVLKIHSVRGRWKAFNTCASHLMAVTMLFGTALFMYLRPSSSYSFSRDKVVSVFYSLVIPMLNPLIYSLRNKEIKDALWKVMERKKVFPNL
Method in brief: as §1

[7] = biological target: UniProt Q8VFV3
Chain of UniProt Q8VFV3 (Q8VFV3 as listed by the source): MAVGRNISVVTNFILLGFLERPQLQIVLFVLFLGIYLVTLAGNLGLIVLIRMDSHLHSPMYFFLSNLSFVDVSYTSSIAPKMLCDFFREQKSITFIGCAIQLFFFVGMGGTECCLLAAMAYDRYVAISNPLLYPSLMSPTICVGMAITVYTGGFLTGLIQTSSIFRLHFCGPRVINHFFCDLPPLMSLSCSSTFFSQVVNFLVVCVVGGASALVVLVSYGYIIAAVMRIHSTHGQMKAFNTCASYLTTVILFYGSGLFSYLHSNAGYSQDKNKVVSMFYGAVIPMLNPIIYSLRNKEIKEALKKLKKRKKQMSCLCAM
Method in brief: as §1

[8] = biological target: UniProt Q8VFV8
Chain of UniProt Q8VFV8 (Q8VFV8 as listed by the source): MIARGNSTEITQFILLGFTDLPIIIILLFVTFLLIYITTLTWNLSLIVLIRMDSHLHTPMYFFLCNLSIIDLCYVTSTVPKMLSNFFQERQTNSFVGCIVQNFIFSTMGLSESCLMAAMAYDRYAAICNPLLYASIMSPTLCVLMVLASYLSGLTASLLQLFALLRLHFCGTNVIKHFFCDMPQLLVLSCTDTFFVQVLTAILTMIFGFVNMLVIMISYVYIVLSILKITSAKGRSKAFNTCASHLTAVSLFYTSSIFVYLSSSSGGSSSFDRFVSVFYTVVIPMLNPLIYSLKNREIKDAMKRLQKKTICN
Method in brief: as §1

[9] = biological target: UniProt Q8VFW7
Chain of UniProt Q8VFW7 (Q8VFW7 as listed by the source): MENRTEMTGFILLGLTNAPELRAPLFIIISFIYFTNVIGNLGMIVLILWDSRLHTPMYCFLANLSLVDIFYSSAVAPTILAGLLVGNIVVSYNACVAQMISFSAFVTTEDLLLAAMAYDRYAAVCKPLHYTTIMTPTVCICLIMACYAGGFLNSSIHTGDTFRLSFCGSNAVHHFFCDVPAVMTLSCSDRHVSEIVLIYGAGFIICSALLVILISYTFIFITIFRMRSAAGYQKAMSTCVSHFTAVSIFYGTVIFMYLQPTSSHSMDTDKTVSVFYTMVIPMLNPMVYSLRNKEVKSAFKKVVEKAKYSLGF
Method in brief: as §1

Measured: odorant receptor agonist call

O=C(OCc1ccccc1)c1ccccc1O
inactive: [1] | [2] | [3] | [4] | [5]

CCN(CC)CC
inactive: [1] | [2] | [3] | [4] | [5]

CSSCc1ccco1
inactive: [1] | [2] | [3] | [4] | [5]

CCSSCC
inactive: [1] | [2] | [3] | [4] | [5]

CCCCCC(C)O (centres undefined)
inactive: [1] | [2] | [3] | [4] | [5]

Cc1ccccc1OC(=O)C(C)C
inactive: [1] | [2] | [3] | [4] | [5]

CC(C)CS
inactive: [1] | [2] | [3] | [4] | [5]

CC1CCCCCCCCCCCCC(=O)C1 (centres undefined)
inactive: [6] | [7] | [8] | [9]

CCCCCCCOC(=O)C(C)C
inactive: [1] | [2] | [3] | [4] | [5]

CC(=O)C1(C)CC2=C(CCCC2(C)C)CC1C (centres undefined)
inactive: [1] | [2] | [3] | [4] | [5]

CCSCC
inactive: [1] | [2] | [3] | [4] | [5]

CCCCCC(C=O)=Cc1ccccc1
active: [2]
inactive: [1] | [3] | [4] | [5]

CC1(C)CC(=O)CC(=O)C1
inactive: [1] | [2] | [3] | [4] | [5]

CC(CC=O)CCCC(C)(C)O (centres undefined)
inactive: [1] | [2] | [3] | [4] | [5]

C=C(C)C1CCC(C)C(O)C1 (centres undefined)
inactive: [1] | [2] | [3] | [4] | [5]

CC1CC=CCCCCCCCCCC(=O)C1 (centres undefined)
inactive: [1] | [2] | [3] | [4] | [5]

Cc1ccc(C(C)C)cc1
inactive: [1] | [2] | [3] | [4] | [5]
